Laboratory results taken from ChEMBL document CHEMBL2169803, “Brain Penetrant LRRK2 Inhibitor” (ACS Med Chem Lett, 2012).
The source made the active and inactive calls. No cut-off for these calls is given here.

What was measured:
[1] = test system: Mus musculus; assay: Inhibition of LRRK2 in C57BL/6 mouse brain at 100 mg/kg, ip by ADP-acylphosphate probe-based mass spectrometry relative to vehicle-treated control; format: functional
Summary of the method: (§1)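 KiNativ chemical proteomics on brains and spleens from mice dosed intraperitoneally at 3, 10, 30, 50 or 100 mg/kg, compared against vehicle-treated animals. Tissue lysed in 5× volume of detergent-free buffer and labeled with an ADP-acylphosphate probe. After workup and trypsin digestion, probe labeling was quantified by mass spectrometry across >150 protein and lipid kinases. Values reflect 5× dilution relative to intact tissue.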

[2] = target: Leucine-rich repeat serine/threonine-protein kinase 2 (Homo sapiens) (UniProt Q5S007); details: HEK293, 1 uM
[3] = test system: Leucine-rich repeat serine/threonine-protein kinase 2 (Homo sapiens), Q5S007 [G2019S]; details: HEK293, 1 uM
[4] = test system: Mus musculus; assay: Inhibition of LRRK2 in C57BL/6 mouse brain at 30 mg/kg, ip by ADP-acylphosphate probe-based mass spectrometry relative to vehicle-treated control; format: functional; details: C57BL/6, Brain, route intraperitoneal; summary of the method: as §1
[5] = test system: Mus musculus; assay: Inhibition of LRRK2 autophosphorylation at Ser910 and Ser935 in C57BL/6 mouse brain at 10 mg/kg, ip by immunoblotting analysis relative to vehicle-treated control; format: functional, organism-based; design: dose 10 mg/kg
[6] = target: Leucine-rich repeat serine/threonine-protein kinase 2 (Mus musculus) (UniProt Q5S006); assay: Inhibition of LRRK2 autophosphorylation at Ser910 and Ser935 Swiss mouse 3T3 cells by immunoblotting analysis; format: cell-based
Summary of the method: (§2)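 Mouse Swiss 3T3 cells or mouse embryonic fibroblasts were treated with DMSO or increasing concentrations of compound for 90 min. Lysates were immunoblotted for LRRK2 phospho-Ser910, phospho-Ser935 and total LRRK2. Immunoblots were run in duplicate and are representative of at least two independent experiments.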

[7] = target: Leucine-rich repeat serine/threonine-protein kinase 2 (Mus musculus) (UniProt Q5S006); assay: Inhibition of LRRK2 autophosphorylation at Ser910 and Ser935 mouse embryonic fibroblast cells by immunoblotting analysis; format: cell-based; summary of the method: as §2
[8] = Oral bioavailability in mouse at 10 mg/kg; format: ADME, organism-based; details: in vivo
Summary of the method: (§3)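 Mouse pharmacokinetics run by a contract lab; parameters reported include oral bioavailability (%F), plasma AUClast and half-life. Full PK parameter set is given in the Supporting Information.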

[9] = test system: Mus musculus; assay: Half life in mouse at 1 mg/kg, iv; format: ADME, organism-based; design: dose 1 mg/kg, route intravenous; details: in vivo; summary of the method: as §3
[10] = test system: Mus musculus; assay: AUClast in mouse at 10 mg/kg, po; format: ADME, organism-based, Plasma; design: time 0 - last, dose 10 mg/kg, route oral; details: in vivo; summary of the method: as §3
[11] = test system: Liver; assay: Half life in mouse liver microsomes at 1 uM; format: ADME, Microsome
Summary of the method: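 Metabolic stability determined by incubation with mouse liver microsomes; half-life (T1/2) reported in minutes.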

[12] = test system: Mus musculus; assay: Inhibition of LRRK2 autophosphorylation at Ser910 and Ser935 in C57BL/6 mouse brain at 100 mg/kg, ip by immunoblotting analysis relative to vehicle-treated control; format: functional, organism-based; design: dose 100 mg/kg
[13] = test system: Mus musculus; assay: Inhibition of LRRK2 autophosphorylation at Ser910 and Ser935 in C57BL/6 mouse kidney at 100 mg/kg, ip by immunoblotting analysis relative to vehicle-treated control; format: functional, organism-based; design: dose 100 mg/kg
[14] = test system: Mus musculus; assay: Inhibition of LRRK2 autophosphorylation at Ser910 and Ser935 in C57BL/6 mouse spleen at 100 mg/kg, ip by immunoblotting analysis relative to vehicle-treated control; format: functional, organism-based; design: dose 100 mg/kg
[15] = test system: Mus musculus; assay: Inhibition of LRRK2 autophosphorylation at Ser910 and Ser935 in C57BL/6 mouse brain at 50 mg/kg, ip by immunoblotting analysis relative to vehicle-treated control; format: functional, organism-based; design: dose 50 mg/kg
[16] = test system: Mus musculus; assay: Inhibition of LRRK2 autophosphorylation at Ser910 and Ser935 in C57BL/6 mouse kidney at 50 mg/kg, ip by immunoblotting analysis relative to vehicle-treated control; format: functional, organism-based; design: dose 50 mg/kg
[17] = test system: Mus musculus; assay: Inhibition of LRRK2 autophosphorylation at Ser910 and Ser935 in C57BL/6 mouse spleen at 50 mg/kg, ip by immunoblotting analysis relative to vehicle-treated control; format: functional, organism-based; design: dose 50 mg/kg
[18] = test system: Mus musculus; assay: Inhibition of LRRK2 autophosphorylation at Ser910 and Ser935 in C57BL/6 mouse brain at 30 mg/kg, ip by immunoblotting analysis relative to vehicle-treated control; format: functional, organism-based; design: dose 30 mg/kg
[19] = test system: Mus musculus; assay: Inhibition of LRRK2 in ip dosed C57BL/6 mouse brain by ADP-acylphosphate probe-based mass spectrometry; format: functional, organism-based; summary of the method: as §1
[20] = test system: Mus musculus; assay: Inhibition of LRRK2 in ip dosed C57BL/6 mouse spleen by ADP-acylphosphate probe-based mass spectrometry; format: functional, organism-based; summary of the method: as §1
[21] = test system: Mus musculus; assay: Inhibition of LRRK2 in C57BL/6 mouse brain at 50 mg/kg, ip by ADP-acylphosphate probe-based mass spectrometry relative to vehicle-treated control; format: functional; details: C57BL/6, Brain, route intraperitoneal; summary of the method: as §1
[22] = test system: Mus musculus; assay: Inhibition of LRRK2 in C57BL/6 mouse spleen at 3 mg/kg, ip by ADP-acylphosphate probe-based mass spectrometry relative to vehicle-treated control; format: functional; details: C57BL/6, Spleen, route intraperitoneal; summary of the method: as §1
[23] = test system: Mus musculus; assay: Inhibition of LRRK2 in C57BL/6 mouse spleen at 10 mg/kg, ip by ADP-acylphosphate probe-based mass spectrometry relative to vehicle-treated control; format: functional; details: C57BL/6, Spleen, route intraperitoneal; summary of the method: as §1
[24] = test system: Mus musculus; assay: Inhibition of LRRK2 in C57BL/6 mouse spleen at 30 to 100 mg/kg, ip by ADP-acylphosphate probe-based mass spectrometry relative to vehicle-treated control; format: functional; details: dose mg/kg 30-100; route intraperitoneal; summary of the method: as §1
[25] = test system: Mus musculus; assay: Inhibition of JNK1 in ip dosed C57BL/6 mouse brain by ADP-acylphosphate probe-based mass spectrometry; format: functional, organism-based; summary of the method: as §1
[26] = test system: Mus musculus; assay: Inhibition of JNK2 in ip dosed C57BL/6 mouse brain by ADP-acylphosphate probe-based mass spectrometry; format: functional, organism-based; summary of the method: as §1
[27] = test system: Mus musculus; assay: Inhibition of JNK3 in ip dosed C57BL/6 mouse brain by ADP-acylphosphate probe-based mass spectrometry; format: functional, organism-based; summary of the method: as §1
[28] = test system: Mus musculus; assay: Inhibition of TBK1 in ip dosed C57BL/6 mouse brain by ADP-acylphosphate probe-based mass spectrometry; format: functional, organism-based; summary of the method: as §1
[29] = test system: Mus musculus; assay: Inhibition of JNK1 in C57BL/6 mouse brain at 50 and 100 mg/kg, ip by ADP-acylphosphate probe-based mass spectrometry relative to vehicle-treated control; format: functional; details: C57BL/6, ip, route intraperitoneal; summary of the method: as §1
[30] = test system: Mus musculus; assay: Inhibition of JNK2 in C57BL/6 mouse brain at 50 and 100 mg/kg, ip by ADP-acylphosphate probe-based mass spectrometry relative to vehicle-treated control; format: functional; details: C57BL/6, ip, route intraperitoneal; summary of the method: as §1
[31] = test system: Mus musculus; assay: Inhibition of JNK3 in C57BL/6 mouse brain at 50 and 100 mg/kg, ip by ADP-acylphosphate probe-based mass spectrometry relative to vehicle-treated control; format: functional; details: C57BL/6, ip, route intraperitoneal; summary of the method: as §1
[32] = test system: Mus musculus; assay: Inhibition of TBK1 in C57BL/6 mouse brain at 50 and 100 mg/kg, ip by ADP-acylphosphate probe-based mass spectrometry relative to vehicle-treated control; format: functional; details: C57BL/6, ip, route intraperitoneal; summary of the method: as §1
[33] = target: T1, Mitogen-activated protein kinase kinase kinase 9 (Homo sapiens, UniProt P80192); assay: Inhibition of MLK1 at 10 uM by radiometric assay
Summary of the method: (§4)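 Dundee panel of 138 kinases screened at 10 μM compound using radioactivity-based enzymatic assays. Activity was expressed relative to DMSO control.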
Target sequence in this assay (P80192 whole entry, looked up): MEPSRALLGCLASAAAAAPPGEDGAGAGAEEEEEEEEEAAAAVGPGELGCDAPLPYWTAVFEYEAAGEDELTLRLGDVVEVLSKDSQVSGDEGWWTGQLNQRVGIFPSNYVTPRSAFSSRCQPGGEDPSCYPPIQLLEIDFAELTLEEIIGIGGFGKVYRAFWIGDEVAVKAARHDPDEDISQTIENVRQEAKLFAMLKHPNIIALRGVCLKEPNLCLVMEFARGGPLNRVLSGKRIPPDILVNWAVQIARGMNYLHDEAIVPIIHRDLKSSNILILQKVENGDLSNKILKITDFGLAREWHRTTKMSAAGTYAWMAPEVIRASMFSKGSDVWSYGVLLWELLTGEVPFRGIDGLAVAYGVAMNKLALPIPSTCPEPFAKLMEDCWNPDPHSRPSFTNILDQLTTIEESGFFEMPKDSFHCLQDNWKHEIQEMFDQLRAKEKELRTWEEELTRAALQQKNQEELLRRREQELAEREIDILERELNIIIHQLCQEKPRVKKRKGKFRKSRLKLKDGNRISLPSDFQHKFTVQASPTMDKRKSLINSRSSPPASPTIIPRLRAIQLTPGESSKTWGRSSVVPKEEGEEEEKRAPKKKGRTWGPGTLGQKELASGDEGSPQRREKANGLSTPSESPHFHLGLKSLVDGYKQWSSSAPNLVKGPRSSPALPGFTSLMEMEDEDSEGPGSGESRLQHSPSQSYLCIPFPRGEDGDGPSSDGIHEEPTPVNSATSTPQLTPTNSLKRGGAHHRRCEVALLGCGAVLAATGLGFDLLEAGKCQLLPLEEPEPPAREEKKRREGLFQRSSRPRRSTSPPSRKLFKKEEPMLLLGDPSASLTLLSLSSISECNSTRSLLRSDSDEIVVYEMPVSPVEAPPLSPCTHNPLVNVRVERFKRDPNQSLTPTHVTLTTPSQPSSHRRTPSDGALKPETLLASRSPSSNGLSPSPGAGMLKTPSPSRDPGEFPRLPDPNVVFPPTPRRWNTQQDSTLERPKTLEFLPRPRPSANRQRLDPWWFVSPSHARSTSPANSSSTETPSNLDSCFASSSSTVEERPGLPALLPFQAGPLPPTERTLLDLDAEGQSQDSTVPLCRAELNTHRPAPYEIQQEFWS

[34] = target: T2, MAP kinase-interacting serine/threonine-protein kinase 2 (Homo sapiens, UniProt Q9HBH9); assay: Inhibition of MNK2 at 10 uM by radiometric assay; summary of the method: as §4
Target sequence in this assay (Q9HBH9 whole entry, looked up): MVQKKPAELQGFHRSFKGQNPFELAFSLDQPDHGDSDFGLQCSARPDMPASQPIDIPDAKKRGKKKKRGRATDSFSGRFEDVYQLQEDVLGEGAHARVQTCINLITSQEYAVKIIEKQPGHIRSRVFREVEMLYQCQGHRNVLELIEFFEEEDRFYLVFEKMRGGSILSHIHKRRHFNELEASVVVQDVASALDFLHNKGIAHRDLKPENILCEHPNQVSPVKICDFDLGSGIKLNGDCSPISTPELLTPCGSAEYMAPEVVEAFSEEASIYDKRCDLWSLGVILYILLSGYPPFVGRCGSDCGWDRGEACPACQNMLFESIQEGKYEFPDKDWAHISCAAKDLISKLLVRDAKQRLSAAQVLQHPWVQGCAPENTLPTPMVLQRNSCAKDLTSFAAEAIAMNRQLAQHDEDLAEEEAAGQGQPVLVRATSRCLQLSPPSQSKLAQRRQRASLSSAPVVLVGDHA

[35] = target: T1, Mitogen-activated protein kinase kinase kinase 9; assay: Inhibition of MLK1 by radiometric assay
Summary of the method: (§5)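 Radioactivity-based enzymatic kinase assay run in the Dundee profiling panel of 138 kinases. Kinases were first screened at 10 μM inhibitor, with activity expressed relative to a DMSO control. A dose–response analysis then gave the IC50.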
Target sequence in this assay (P80192 whole entry): as the sequence (P80192 whole entry, looked up) above

[36] = target: T2, MAP kinase-interacting serine/threonine-protein kinase 2; assay: Inhibition of MNK2 by radiometric assay; summary of the method: as §5
Target sequence in this assay (Q9HBH9 whole entry): as the sequence (Q9HBH9 whole entry, looked up) above

[37] = test system: Mast/stem cell growth factor receptor Kit (Homo sapiens), P10721 [L576P]; assay: Inhibition of cKIT L576P mutant at 1 uM by KinomeScan assay

Chain of Leucine-rich repeat serine/threonine-protein kinase 2 (Mus musculus) (Q5S006 whole entry): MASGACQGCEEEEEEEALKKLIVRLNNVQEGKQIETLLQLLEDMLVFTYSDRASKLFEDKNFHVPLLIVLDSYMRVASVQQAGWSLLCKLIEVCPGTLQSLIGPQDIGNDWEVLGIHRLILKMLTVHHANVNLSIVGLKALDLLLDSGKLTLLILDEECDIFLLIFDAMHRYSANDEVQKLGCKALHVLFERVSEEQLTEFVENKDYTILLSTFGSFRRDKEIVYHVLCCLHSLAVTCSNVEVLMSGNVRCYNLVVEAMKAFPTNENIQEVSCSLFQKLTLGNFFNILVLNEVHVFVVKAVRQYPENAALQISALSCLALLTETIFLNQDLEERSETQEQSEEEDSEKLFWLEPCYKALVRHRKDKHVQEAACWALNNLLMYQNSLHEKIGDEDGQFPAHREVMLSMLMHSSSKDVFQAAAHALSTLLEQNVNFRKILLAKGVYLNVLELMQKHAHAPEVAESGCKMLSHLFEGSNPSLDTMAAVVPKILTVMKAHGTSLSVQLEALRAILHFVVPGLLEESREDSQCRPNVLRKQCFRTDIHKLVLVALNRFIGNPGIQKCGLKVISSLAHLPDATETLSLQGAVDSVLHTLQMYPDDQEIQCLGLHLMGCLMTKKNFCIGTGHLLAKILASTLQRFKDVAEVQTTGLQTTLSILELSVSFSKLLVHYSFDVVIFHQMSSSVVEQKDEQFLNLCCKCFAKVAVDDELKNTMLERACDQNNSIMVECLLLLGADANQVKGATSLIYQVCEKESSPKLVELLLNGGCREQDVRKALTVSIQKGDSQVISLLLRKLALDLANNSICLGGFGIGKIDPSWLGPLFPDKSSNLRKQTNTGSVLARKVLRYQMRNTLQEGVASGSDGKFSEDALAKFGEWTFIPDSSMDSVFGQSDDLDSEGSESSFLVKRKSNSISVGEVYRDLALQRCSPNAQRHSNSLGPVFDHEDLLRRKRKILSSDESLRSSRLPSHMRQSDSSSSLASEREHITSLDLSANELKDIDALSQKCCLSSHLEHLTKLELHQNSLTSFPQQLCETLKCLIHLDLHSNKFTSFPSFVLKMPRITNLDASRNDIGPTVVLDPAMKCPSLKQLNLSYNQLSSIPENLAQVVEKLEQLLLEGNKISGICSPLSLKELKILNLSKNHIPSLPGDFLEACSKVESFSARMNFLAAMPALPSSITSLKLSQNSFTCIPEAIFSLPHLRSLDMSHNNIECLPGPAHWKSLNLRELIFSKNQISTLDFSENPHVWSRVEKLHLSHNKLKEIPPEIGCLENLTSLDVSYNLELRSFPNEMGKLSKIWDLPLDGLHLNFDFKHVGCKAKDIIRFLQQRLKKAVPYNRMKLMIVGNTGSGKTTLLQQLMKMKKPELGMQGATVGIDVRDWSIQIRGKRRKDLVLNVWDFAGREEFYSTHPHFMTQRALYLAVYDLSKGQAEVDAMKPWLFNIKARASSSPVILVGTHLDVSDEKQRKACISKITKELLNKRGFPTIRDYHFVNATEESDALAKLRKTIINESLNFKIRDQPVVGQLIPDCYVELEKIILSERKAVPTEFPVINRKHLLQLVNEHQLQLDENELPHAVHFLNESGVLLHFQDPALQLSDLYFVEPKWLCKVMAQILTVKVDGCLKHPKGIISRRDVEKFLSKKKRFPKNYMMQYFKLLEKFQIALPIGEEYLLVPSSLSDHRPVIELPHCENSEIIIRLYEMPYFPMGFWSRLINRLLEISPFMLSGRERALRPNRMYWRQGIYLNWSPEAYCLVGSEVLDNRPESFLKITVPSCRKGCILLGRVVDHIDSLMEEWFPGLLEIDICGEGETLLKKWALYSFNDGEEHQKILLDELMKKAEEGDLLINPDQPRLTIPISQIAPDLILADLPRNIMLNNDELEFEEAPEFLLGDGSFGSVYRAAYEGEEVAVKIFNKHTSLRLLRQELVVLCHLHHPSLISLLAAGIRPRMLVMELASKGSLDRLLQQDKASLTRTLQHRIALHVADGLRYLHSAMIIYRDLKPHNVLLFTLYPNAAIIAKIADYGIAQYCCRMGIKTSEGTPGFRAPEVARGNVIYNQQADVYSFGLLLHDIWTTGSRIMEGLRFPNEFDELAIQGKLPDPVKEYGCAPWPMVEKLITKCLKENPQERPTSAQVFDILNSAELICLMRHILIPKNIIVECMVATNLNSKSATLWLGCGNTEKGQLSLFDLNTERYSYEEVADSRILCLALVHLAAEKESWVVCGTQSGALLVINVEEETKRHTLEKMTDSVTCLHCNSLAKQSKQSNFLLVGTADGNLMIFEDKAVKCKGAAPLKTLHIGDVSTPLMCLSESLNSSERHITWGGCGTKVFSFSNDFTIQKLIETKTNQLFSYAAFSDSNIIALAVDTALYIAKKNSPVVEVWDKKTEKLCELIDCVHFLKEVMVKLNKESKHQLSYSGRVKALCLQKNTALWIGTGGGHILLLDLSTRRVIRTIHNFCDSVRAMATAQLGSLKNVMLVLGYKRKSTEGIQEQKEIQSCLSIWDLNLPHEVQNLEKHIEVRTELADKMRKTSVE

COc1cc(C(=O)N2CCC(N3CCN(C)CC3)CC2)ccc1Nc1ncc2c(n1)N(C)c1ccccc1C(=O)N2C
inhibition [1]: inactive | inhibition [2]: Active | inhibition [3]: Active

CNc1nc(Nc2ccc(C(=O)N3CCOCC3)cc2OC)ncc1Cl
inhibition in vivo at 30 mg/kg [4]: 40% | inhibition [5]: Active | inhibition [6]: Dose-dependent effect | inhibition [7]: Dose-dependent effect | bioavailability [8]: 67% | t1/2 [9]: 7.8 min | AUClast [10]: 502 ng·h/mL | t1/2 [11]: 13 min | inhibition [12]: Active | inhibition [13]: Active | inhibition [14]: Active | inhibition [15]: Active | inhibition [16]: Active | inhibition [17]: Active | inhibition [18]: Active | inhibition [19]: Dose-dependent effect | inhibition [20]: Dose-dependent effect | inhibition in vivo at 50 mg/kg [21]: 70% | inhibition in vivo at 100 mg/kg ([1]; C57BL/6, Brain, route intraperitoneal): 70% | inhibition in vivo at 3 mg/kg [22]: 40% | inhibition in vivo at 10 mg/kg [23]: 80% | inhibition (INH) [24]: >90% | inhibition [25]: Dose-dependent effect | inhibition [26]: Dose-dependent effect | inhibition [27]: Dose-dependent effect | inhibition [28]: Dose-dependent effect | inhibition in vivo at 100 mg/kg [29]: 35% | inhibition in vivo at 100 mg/kg [30]: 35% | inhibition in vivo at 100 mg/kg [31]: 35% | inhibition in vivo at 100 mg/kg [32]: 35% | inhibition [33]: > 80% | inhibition [34]: > 80% | IC50 [35]: 2100 nM | IC50 [36]: 600 nM | inhibition [37]: Active
